Bioassay records: PubChem BioAssay, several laboratories
HSF-1 act – increases HSF-1 driven luciferase reporter signal; activation, % at 9 µM; NIH3T3-HGL HSF-1 luciferase reporter, MG132, 8 h; 100% = twice DMSO control signal; 1.7% of 300,000 active;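 active = mean replicate activation of at least 50% with a set share of replicates each reaching 50%; inconclusive = only one of those two conditions met; inactive = mean below 50% and too few replicates reaching it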;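 note: 0% = median of the neutral control wells and 100% = twice that signal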
HSF1 inh – HSF1 inhibition; NIH3T3-HGL HSE-luciferase, MG132-induced, luminescence 8 h; stronger effect = lower value; activity change, negative = inhibition, % at 7.5 µM (by protocol); 0.77% of 300,000 active;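 active = more than half of replicate wells show activity change below -50%, luminescence cut by over half; inconclusive = some wells, but at most half, below -50%; inactive = no replicate well below -50%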;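 note: luciferase reports HSF-1 transcriptional activity via heat shock element; 0% = median of DMSO wells and -100% = zero luminescence signal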
HSP90 inh – HSP90 refolding inhibition in rabbit reticulocyte lysate; 0.91% of 290,000 active; inhibition, % at 5.6 µM; luciferase refolding luminescence, 3 h;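 active = inhibition above the screen-wide mean plus 3 SD, computed separately per campaign, cut at about 16% in these data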;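 note: 0% = DMSO wells and 100% = 60 µM geldanamycin wells; inhibitors lower the luminescence because luciferase stays unfolded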
Lipid droplet – hepatic lipid droplet formation modulation; AML12 mouse hepatocytes, oleate lipid droplets, BODIPY imaging; inhibition, % at 6.5 µM; 0.4% of 240,000 active; AID 1656;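 active = lipid droplet intensity inhibited by at least 50%, with more than 500 cells counted; inconclusive = wells with under 300 cells, treated as cytotoxic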
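Material – AML12 mouse liver cells · Also added – oleate loading, 100 µM · Compound dosing – 6.5 µM single-point dosing · Times – overnight treatment with compound plus oleate · Measured by – fluorescence imaging, 20x objective, two fields per well · Read-out – percent inhibition of filter-corrected integrated lipid droplet intensity per well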
NS3 helicase inh – blocks Hepatitis C virus NS3 helicase unwinding; inhibition, % at 10.9 µM; 0.56% of 290,000 active; NS3 helicase DNA unwinding, Cy5 molecular beacon fluorescence; AID 1800;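 active = inhibition above the mean of all tested compounds plus 3 SD, set per campaign, cut at about 35% in these data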;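 note: 0% = DMSO wells and 100% = thioflavine S control wells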
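System: HCV NS3 helicase fragment; control set: DMSO and thioflavine S; technique: Cy5 fluorescence at 0 and 60 min, beacon hairpin quenching; reagent: beacon DNA duplex substrate plus ATP; replicates: singlicate; schedule: 1 h reaction at 25 °C, ATP-initiated; medium: MOPS buffer pH 6.5 with MgCl2, DTT, Tween20, BSA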
Active calls of the source: *. An excerpt weighted towards active compounds, which were near 3.8% of everything screened.

For O=C(CNC(=O)c1ccc(Br)o1)NC1CCCCC1 the results were HSF-1 act -3, HSF1 inh 4, HSP90 inh 1, Lipid droplet -8 and NS3 helicase inh 2.
Cc1ccc(C(=O)n2cnnc2N)cc1 was read as HSF-1 act 66*, HSF1 inh 15, HSP90 inh 1 and NS3 helicase inh 5.
`Nc1[nH]c(=O)nc(Nc2ccccc2)c1N=O` gave HSF-1 act 2 and HSF1 inh -6.
`NS(=O)(=O)c1ccc(CCNCC#Cc2ccccc2)cc1` gave HSF-1 act -76, HSF1 inh -71*, HSP90 inh -1, Lipid droplet 1 and NS3 helicase inh -11.
Screening Cc1cc(C(=O)N2CCc3c([nH]c4ccccc34)C2c2cccc(Cl)c2)nn1C (centres undefined) returned HSF-1 act 16, HSF1 inh 11, HSP90 inh 1, Lipid droplet 67* and NS3 helicase inh -1.
CCOC(=O)c1ccc(NC(=O)NS(=O)(=O)c2ccc(C)cc2)cc1 was read as HSF-1 act -65, HSF1 inh -58*, HSP90 inh -2 and NS3 helicase inh 0.
For COc1cc(/C=C2\CCC/C(=C\c3ccc(O)c(OC)c3)C2=O)ccc1O the results were HSF-1 act 114*, HSF1 inh 81, HSP90 inh 3, Lipid droplet 10 and NS3 helicase inh -9.
For COc1ccc(NC(=O)Nc2ccc3[nH]ccc3c2)cc1 the results were HSF-1 act 16 and HSF1 inh 11.
For NS(=O)(=O)c1ccc(N/C=C\C(=O)c2ccc(F)cc2)cc1 the results were HSF-1 act 74*, HSF1 inh 27, HSP90 inh 0, Lipid droplet 12 and NS3 helicase inh 0.
CCOC(=O)N/N=C\c1ccc(C)s1 was read as HSF-1 act -81, HSF1 inh -79*, HSP90 inh 0, Lipid droplet -7 and NS3 helicase inh -1.
For Cc1cc(-c2nnc(CCC(=O)N(C)Cc3cccc4ccccc34)o2)no1 the results were HSF-1 act 64*, HSF1 inh 42, HSP90 inh 3, Lipid droplet -13 and NS3 helicase inh -3.
Cc1cccc(OCCOC(=O)c2c(-c3ccccc3)noc2C)c1 was read as HSF-1 act -17, HSF1 inh 2, HSP90 inh 1, Lipid droplet -7 and NS3 helicase inh -7.
`CC(=O)Nc1ccc2c(c1)CCc1ccccc1-2` gave HSF-1 act 36, HSF1 inh 17, HSP90 inh -2 and NS3 helicase inh 1.
`NC(N)=NS(=O)(=O)c1ccc(NC(=S)NC(=O)c2ccc(Br)cc2)cc1` gave HSF-1 act 114*, HSF1 inh 86, HSP90 inh 0, Lipid droplet -2 and NS3 helicase inh 12.
Screening CC1(C)CC(=O)C2=C(C1)OC(N)=C(C#N)C2c1ccccc1 (centres undefined) returned HSF-1 act -61, HSF1 inh -54*, HSP90 inh -2 and NS3 helicase inh 0.
O=S(=O)(NC1CC1)c1ccc(S(=O)(=O)N(Cc2ccccn2)C2CC2)cc1 was read as HSF-1 act -11, HSF1 inh -2, HSP90 inh 3, Lipid droplet 8 and NS3 helicase inh -4.
For NC(=O)COc1ccccc1 the results were HSF-1 act 79*, HSF1 inh 45, HSP90 inh -1, Lipid droplet 3 and NS3 helicase inh -2.
`Cn1c(=O)c2c(nc(Sc3ncnn3CC(=O)N3CCOCC3)n2C)n(C)c1=O` gave HSF-1 act -91, HSF1 inh -88*, HSP90 inh 1, Lipid droplet -15 and NS3 helicase inh 4.
`CCO[C@H]1OC(C(=O)N2CCCCCCC2)=C[C@@H](c2coc3ccccc3c2=O)[C@@H]1CCCO` gave HSF-1 act 5, HSF1 inh -3, HSP90 inh 6, Lipid droplet -4 and NS3 helicase inh 0.
`CCN1CCN(CCNC(=O)CCCCCn2c(=O)[nH]c3cc(C(=O)OC)ccc3c2=O)CC1` gave HSF-1 act -65, HSF1 inh -54*, HSP90 inh 0 and NS3 helicase inh 2.
Screening Cc1cccc(N2CCN(C(=O)c3c(-c4ccccc4Cl)noc3C)CC2)c1C returned HSF-1 act -22, HSF1 inh -13, HSP90 inh 4, Lipid droplet -200 and NS3 helicase inh -1.
Screening O=C(CN(C(=O)c1csnn1)c1ccc(F)c(Cl)c1)NCc1ccc(F)cc1 returned HSF-1 act 72*, HSF1 inh 23, HSP90 inh 3, Lipid droplet -1 and NS3 helicase inh 4.
Cn1c(SCC(=O)NCC2CCCO2)nc2c(c1=O)SCC2 (centres undefined) was read as HSF-1 act 2, HSF1 inh -6, HSP90 inh 1, Lipid droplet -5 and NS3 helicase inh 2.
CCn1c(-c2ccc(F)cc2)cnc1SCC(=O)N1CCCCC1C (centres undefined) was read as HSP90 inh 1, Lipid droplet -2 and NS3 helicase inh -1.
C/C(=N\NC(=O)c1c(C)nc2ccccn12)c1ccc(N2CCOCC2)cc1 was read as HSF-1 act 8, HSF1 inh -1, HSP90 inh -3, Lipid droplet -6 and NS3 helicase inh 5.
For Cc1sc2nc(CSc3nc4ccccc4c(=O)n3CCCN3CCOCC3)[nH]c(=O)c2c1C the results were HSF-1 act 61*, HSF1 inh 41, HSP90 inh -3, Lipid droplet 16 and NS3 helicase inh -8.
For COc1ccc(NC(=O)CN(C)S(=O)(=O)c2ccc3c(c2)CC(C)N3C(C)=O)c(OC)c1 (centres undefined) the results were HSF-1 act -22, HSF1 inh -2, HSP90 inh -8, Lipid droplet -8 and NS3 helicase inh -1.
Screening O=C1c2cccc(NCCNCCO)c2C(=O)c2cccc(NCCNCCO)c21 returned HSF-1 act -11 and HSF1 inh -11.
CN(C(=O)COc1ncnc2sccc12)c1ccccc1 was read as HSP90 inh 3, Lipid droplet 4 and NS3 helicase inh 5.
Screening CCCNC(=S)NC1CC2CCCC(C1)N2Cc1ccc(F)cc1 (centres undefined) returned HSF-1 act -69, HSF1 inh -61*, HSP90 inh 6, Lipid droplet 1 and NS3 helicase inh -6.
Cc1cccc(-c2noc(-c3ccc4c(c3)OCO4)n2)c1 was read as HSF-1 act -29, HSF1 inh -21, HSP90 inh 1, Lipid droplet -9 and NS3 helicase inh 0.
COc1ccc(NC(=O)C2CC3CCC2C3)c(OC)c1 (centres undefined) was read as HSF-1 act -1 and HSF1 inh -2.
COc1ccc(/C=N/NC(=S)Nc2cc(C(F)(F)F)ccc2Cl)cc1 was read as HSF-1 act 0, HSF1 inh -2, HSP90 inh 1, Lipid droplet -48 and NS3 helicase inh 0.
`Cc1[nH]c2ccccc2c1C(O)CN1CCC2(CC1)OCCO2` (centres undefined) gave HSF-1 act 3, HSF1 inh -6, HSP90 inh 5, Lipid droplet -5 and NS3 helicase inh 1.
